Test results: paper PMC3397136 (Amino Acids, 2011)
Values joined by “and” are separate entries in the source; they are usually repeats but may differ in a detail not shown here. Identical values can stand only once. Like-named read-outs stand apart in the source and are kept apart here. Positions of bridges follow the written chain, without caps; N, C: chain ends. No end group written: not given here.

Assays:
strips of rat uterus [1] = assay type: cell-based; settings: for anti-oxytocic potency, times less potent than the mother compound III: in vitro uterus test
In short: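 Wistar rats were brought into estrus by estrogen injection 48 h before use. After decapitation, uterine horns were cut longitudinally and mounted in an organ bath without Mg2+, and isometric contraction height was recorded. Oxytocin standard, with or without test compound, or test compound alone was dosed cumulatively in doubling concentrations at 1 min intervals until maximal response. Results are agonist IU/mg or antagonist pA2, using uteri from 3–5 rats, mean ± SEM.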

[2] = tested on: arterial blood pressure (pressor response to AVP); experiment: vasopressor test in phenoxybenzamine-treated male rats under urethane anesthesia; assay type: in vivo, rat; settings: for Pressor IU/mg or pA2 (0 = no activity): 0 means no activity up to the dose of 0.15 mg/kg of experimental animal; for pressor activity (in words) / Pressor pA2 (antagonist): rat; for pressor activity (in words): in vivo; for Pressor pA2 (antagonist): i.v., antagonist 1 min before AVP
In short: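 Male Wistar rats were pretreated with phenoxybenzamine and anesthetized with urethane, and arterial blood pressure was recorded. AVP standard was given as single femoral-vein injections to build dose–response curves with and without antagonist, which was given 1 min earlier. Results are IU/mg for agonists or pA2 for antagonists, with distribution volume taken as 67 ml/kg. Inactivity means no response up to 0.15 mg/kg. 3–5 experiments, mean ± SEM.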

[3] = tested on: conscious male rats (antidiuresis); experiment: antidiuretic test on conscious male rats; assay type: in vivo, rat; settings: for Antidiuretic IU/mg: single value given, no level given; for Antidiuretic IU/mg (200 min): level t1/2 200 min (in parentheses); for Antidiuretic IU/mg (200 min) / Antidiuretic IU/mg 60 min: s.c., AVP taken as 465 IU/mg; for Antidiuretic IU/mg 60 min: threshold level t1/2 60 min; for antidiuretic activity (in words): rat, in vivo
In short: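 Fasted (16 h) conscious male Wistar rats given a tap-water load of 4% body weight by stomach catheter. Test compound or saline was then injected s.c. (0.001–100 nmol/kg), and urine was collected for 5 h in metabolic cages. The half-excretion time t1/2 was plotted against dose. […] Groups were 4–5 rats, with 2–3 independent days per dose.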

strips of rat uterus [4] = settings: cited from earlier work
[5] = tested on: arterial blood pressure (pressor response to AVP); settings: cited from earlier work
[6] = tested on: conscious male rats (antidiuresis); settings: cited from earlier work; for Antidiuretic IU/mg: single value, ref Lebl (1987); for Antidiuretic IU/mg (200 min): 200 min level; for Antidiuretic IU/mg 60 min: threshold level 60 min
[7] = rat uterus strips, no Mg2+, average ± SEM, n = 3–5
[8] = ref Melin et al. (1986), Manning et al. (1995)

Substance: Aba[cis-Apc^2,Val^4]AVP [XI]
- anti-oxytocic potency, times less potent than the mother compound III (strips of rat uterus [1]): ~10 times
- Pressor IU/mg or pA2 (0 = no activity) [2]: 0
- pressor activity (in words) [2]: eliminated its effect on blood pressure
- Antidiuretic IU/mg [3]: 0 IU/mg

Substance: arginine vasopressin (CYFQNCPRG-NH2; disulfide 1-6; UniProt P01185 20-28, looked up) [AVP]
- Uterotonic in vitro no Mg2+ IU/mg (strips of rat uterus [4]; ref Lebl (1987)): 17 IU/mg
- Pressor IU/mg ([5]; ref Lebl (1987)): 412 IU/mg
- Antidiuretic IU/mg [6]: 465 IU/mg

Substance: [Mpa^1,cis-Apc^2,D-Arg^8]VP [VI]
- Pressor pA2 (antagonist) [2]: pA2 ~ 7.1
- Antidiuretic IU/mg (200 min) [3]: 1,000 IU/mg
- Antidiuretic IU/mg 60 min [3]: 5 IU/mg

Substance: [Mpa^1,cis-Apc^2]OT [XIII]
- Uterotonic in vitro no Mg2+ pA2 (anti-oxytocic) (strips of rat uterus [1]; [7]): pA2 = 8.11 + 0.18
- Uterotonic in vitro no Mg2+ pA2 (anti-oxytocic) (strips of rat uterus [1]; rat uterus strips, no Mg2+, average ± SEM, n = 3–5, listed as [Mpa^1,cis-Apc^2]OT): 8.11
- Pressor pA2 (antagonist) [2]: pA2 ~ 6.0
- antidiuretic activity (in words) [3]: inactive
- Antidiuretic IU/mg [3]: 0 IU/mg

Substance: oxytocin [OT]
- Uterotonic in vitro no Mg2+ IU/mg (strips of rat uterus [4]; ref Lebl (1987)): 450 IU/mg
- Pressor IU/mg ([5]; ref Lebl (1987)): 5 IU/mg
- Antidiuretic IU/mg [6]: 5 IU/mg

Substance: Aca[cis-Apc^2,Val^4]AVP [VIII]
- Pressor IU/mg or pA2 (0 = no activity) [2]: 0
- pressor activity (in words) [2]: eliminated its effect on blood pressure
- Antidiuretic IU/mg (200 min) [3]: < 0.5 IU/mg
- Antidiuretic IU/mg 60 min [3]: < 0.01 IU/mg

Substance: [Cpa^1,Acc^2]AVP
- Uterotonic in vitro no Mg2+ pA2 (strips of rat uterus [4]; ref Jastrzębska et al. (2003)): 7.33

Substance: [cis-Apc^2]OT [XII]
- Uterotonic in vitro no Mg2+ pA2 (anti-oxytocic) (strips of rat uterus [1]; [7]): pA2 = 7.89 + 0.07
- Pressor pA2 (antagonist) [2]: pA2 ~ 5.75
- pressor activity (in words) [2]: weak

Substance: d[D-Tyr(Et)^2,Thr^4]OVT [Atosiban]
- Uterotonic in vitro no Mg2+ pA2 (strips of rat uterus [4]; [8]): 7.71 and 7.71 ± 0.05
- Pressor pA2 [5, 8]: pA2 = 6.14 ± 0.02
- Antidiuretic pA2 [6, 8]: pA2 = 5.9

Substance: [Cpa^1,cis-Apc^2]OT [XIV]
- Uterotonic in vitro no Mg2+ pA2 (anti-oxytocic) (strips of rat uterus [1]; [7]): pA2 = 7.97 + 0.24
- Pressor pA2 (antagonist) [2]: pA2 ~ 6.73

Substance: Hba[cis-Apc^2,Val^4]AVP [X]
- anti-oxytocic potency, times less potent than the mother compound III (strips of rat uterus [1]): about 4 times
- Antidiuretic IU/mg (200 min) [3]: < 0.5 IU/mg
- Antidiuretic IU/mg 60 min [3]: < 0.01 IU/mg

Substance: [cis-Apc^2,D-Arg^8]VP
- Pressor pA2 (antagonist) [2]: pA2 ~ 7.1
- Antidiuretic IU/mg (200 min) [3]: 200 IU/mg
- antidiuretic activity (in words) [3]: negligible
- antidiuretic potency relative to AVP ([3]; t1/2 level of 200 min): about 43%
- Antidiuretic IU/mg 60 min [3]: 1 IU/mg

Substance: [Cpa^1,cis-Apc^2]AVP [VII]
- Uterotonic in vitro no Mg2+ pA2 (anti-oxytocic) (strips of rat uterus [1]; [7]): pA2 = 7.85 + 0.14
- Pressor pA2 (antagonist) [2]: pA2 ~ 6.2
- pressor activity (in words) [2]: weak and low antagonistic activity
- Antidiuretic IU/mg (200 min) [3]: 1 IU/mg
- antidiuretic activity (in words) [3]: negligible
- Antidiuretic IU/mg 60 min [3]: 0.05 IU/mg

Substance: t-Bba[cis-Apc^2,Val^4]AVP [IX]
- Uterotonic in vitro no Mg2+ IU/mg (agonist) (strips of rat uterus [1]; [7]): 10.1 ± 3.8 IU/mg and 10.1 + 3.8 IU/mg
- Pressor IU/mg or pA2 (0 = no activity) [2]: 0
- pressor activity (in words) [2]: eliminated its effect on blood pressure
- Antidiuretic IU/mg (200 min) [3]: < 0.5 IU/mg
- Antidiuretic IU/mg 60 min [3]: < 0.01 IU/mg

Substance: [Acc^2,Val^4]AVP
- Uterotonic in vitro no Mg2+ pA2 (strips of rat uterus [4]; ref Kowalczyk et al. (2004)): pA2 = 6.9
- Pressor IU/mg ([5]; ref Kowalczyk et al. (2004)): 0.9 ± 0.30 IU/mg
- Antidiuretic IU/mg (200 min) ([6]; ref Kowalczyk et al. (2004)): 23,000 IU/mg
- Antidiuretic IU/mg 60 min ([6]; ref Kowalczyk et al. (2004)): 2,300 IU/mg

Substance: [Mpa^1,Acc^2]AVP
- Uterotonic in vitro no Mg2+ pA2 (strips of rat uterus [4]; ref Kowalczyk et al. (2004)): ~5.6
- Uterotonic in vitro no Mg2+ IU/mg (strips of rat uterus [4]; value in parentheses, ref Kowalczyk et al. (2004)): 0.7 IU/mg
- Pressor IU/mg ([5]; ref Kowalczyk et al. (2004)): 17.2 ± 0.8 IU/mg
- Antidiuretic IU/mg (200 min) ([6]; ref Kowalczyk et al. (2004)): 50,000 IU/mg
- Antidiuretic IU/mg 60 min ([6]; ref Kowalczyk et al. (2004)): 4,500 IU/mg

Substance: [Acc^2]AVP
- Uterotonic in vitro no Mg2+ pA2 (strips of rat uterus [4]; ref Jastrzębska et al. (2003)): pA2 ~ 5.6
- Pressor IU/mg ([5]; ref Jastrzębska et al. (2003)): 56.6 IU/mg
- Antidiuretic IU/mg (200 min) ([6]; ref Jastrzębska et al. (2003)): ~9,300 IU/mg
- Antidiuretic IU/mg 60 min ([6]; ref Jastrzębska et al. (2003)): 750–900 IU/mg

Substance: [Mpa^1]OT
- Uterotonic in vitro no Mg2+ IU/mg (strips of rat uterus [4]; ref Lebl (1987)): 803 IU/mg
- Pressor IU/mg ([5]; ref Lebl (1987)): 1.44 IU/mg
- Antidiuretic IU/mg [6]: 19 IU/mg
